Reference: ChEMBL document CHEMBL1126616, “1,2-Cyclomethylenecarboxylic monoamide hydroxamic derivatives. A novel class of non-amino acid angiotensin converting enzyme inhibitors” (J Med Chem, 1993)

T1: Angiotensin-converting enzyme (Rattus norvegicus, UniProt P47820)
T1 sequence (P47820 whole entry): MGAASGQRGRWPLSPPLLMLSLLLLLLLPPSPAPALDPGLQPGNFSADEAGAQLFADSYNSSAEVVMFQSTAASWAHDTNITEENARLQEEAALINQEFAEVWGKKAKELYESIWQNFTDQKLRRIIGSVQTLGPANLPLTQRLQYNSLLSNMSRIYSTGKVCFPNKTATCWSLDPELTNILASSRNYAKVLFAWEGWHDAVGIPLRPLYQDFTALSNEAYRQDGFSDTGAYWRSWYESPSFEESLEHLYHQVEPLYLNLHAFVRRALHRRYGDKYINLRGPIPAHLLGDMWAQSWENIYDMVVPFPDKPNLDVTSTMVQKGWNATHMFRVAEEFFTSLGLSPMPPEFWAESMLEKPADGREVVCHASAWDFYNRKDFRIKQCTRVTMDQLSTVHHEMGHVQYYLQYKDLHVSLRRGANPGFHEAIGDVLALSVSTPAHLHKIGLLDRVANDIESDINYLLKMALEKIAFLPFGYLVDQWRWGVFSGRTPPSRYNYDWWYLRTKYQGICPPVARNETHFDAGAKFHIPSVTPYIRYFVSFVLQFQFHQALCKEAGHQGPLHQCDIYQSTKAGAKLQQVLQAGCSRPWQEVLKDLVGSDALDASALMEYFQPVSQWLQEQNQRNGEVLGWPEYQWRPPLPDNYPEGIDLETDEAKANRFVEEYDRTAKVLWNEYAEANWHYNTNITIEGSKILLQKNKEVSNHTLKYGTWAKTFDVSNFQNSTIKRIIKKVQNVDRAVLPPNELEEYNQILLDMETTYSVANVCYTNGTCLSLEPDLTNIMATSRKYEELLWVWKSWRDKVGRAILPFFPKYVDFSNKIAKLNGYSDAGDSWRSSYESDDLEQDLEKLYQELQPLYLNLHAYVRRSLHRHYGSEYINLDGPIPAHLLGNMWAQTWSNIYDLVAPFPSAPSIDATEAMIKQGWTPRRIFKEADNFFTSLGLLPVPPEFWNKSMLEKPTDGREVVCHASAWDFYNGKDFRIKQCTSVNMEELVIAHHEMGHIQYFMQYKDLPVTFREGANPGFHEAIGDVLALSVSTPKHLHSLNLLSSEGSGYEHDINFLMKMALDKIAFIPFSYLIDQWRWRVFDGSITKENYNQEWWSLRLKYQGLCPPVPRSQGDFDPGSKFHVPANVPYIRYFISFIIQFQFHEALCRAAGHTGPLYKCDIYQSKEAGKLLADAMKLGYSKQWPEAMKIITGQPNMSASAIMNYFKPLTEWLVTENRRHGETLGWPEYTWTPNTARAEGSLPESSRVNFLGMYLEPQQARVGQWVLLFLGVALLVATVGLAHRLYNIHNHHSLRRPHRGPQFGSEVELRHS

B1: Angiotensin-converting enzyme (Rattus norvegicus), P47820 (protein)
chain: MGAASGQRGRWPLSPPLLMLSLLLLLLLPPSPAPALDPGLQPGNFSADEAGAQLFADSYNSSAEVVMFQSTAASWAHDTNITEENARLQEEAALINQEFAEVWGKKAKELYESIWQNFTDQKLRRIIGSVQTLGPANLPLTQRLQYNSLLSNMSRIYSTGKVCFPNKTATCWSLDPELTNILASSRNYAKVLFAWEGWHDAVGIPLRPLYQDFTALSNEAYRQDGFSDTGAYWRSWYESPSFEESLEHLYHQVEPLYLNLHAFVRRALHRRYGDKYINLRGPIPAHLLGDMWAQSWENIYDMVVPFPDKPNLDVTSTMVQKGWNATHMFRVAEEFFTSLGLSPMPPEFWAESMLEKPADGREVVCHASAWDFYNRKDFRIKQCTRVTMDQLSTVHHEMGHVQYYLQYKDLHVSLRRGANPGFHEAIGDVLALSVSTPAHLHKIGLLDRVANDIESDINYLLKMALEKIAFLPFGYLVDQWRWGVFSGRTPPSRYNYDWWYLRTKYQGICPPVARNETHFDAGAKFHIPSVTPYIRYFVSFVLQFQFHQALCKEAGHQGPLHQCDIYQSTKAGAKLQQVLQAGCSRPWQEVLKDLVGSDALDASALMEYFQPVSQWLQEQNQRNGEVLGWPEYQWRPPLPDNYPEGIDLETDEAKANRFVEEYDRTAKVLWNEYAEANWHYNTNITIEGSKILLQKNKEVSNHTLKYGTWAKTFDVSNFQNSTIKRIIKKVQNVDRAVLPPNELEEYNQILLDMETTYSVANVCYTNGTCLSLEPDLTNIMATSRKYEELLWVWKSWRDKVGRAILPFFPKYVDFSNKIAKLNGYSDAGDSWRSSYESDDLEQDLEKLYQELQPLYLNLHAYVRRSLHRHYGSEYINLDGPIPAHLLGNMWAQTWSNIYDLVAPFPSAPSIDATEAMIKQGWTPRRIFKEADNFFTSLGLLPVPPEFWNKSMLEKPTDGREVVCHASAWDFYNGKDFRIKQCTSVNMEELVIAHHEMGHIQYFMQYKDLPVTFREGANPGFHEAIGDVLALSVSTPKHLHSLNLLSSEGSGYEHDINFLMKMALDKIAFIPFSYLIDQWRWRVFDGSITKENYNQEWWSLRLKYQGLCPPVPRSQGDFDPGSKFHVPANVPYIRYFISFIIQFQFHEALCRAAGHTGPLYKCDIYQSKEAGKLLADAMKLGYSKQWPEAMKIITGQPNMSASAIMNYFKPLTEWLVTENRRHGETLGWPEYTWTPNTARAEGSLPESSRVNFLGMYLEPQQARVGQWVLLFLGVALLVATVGLAHRLYNIHNHHSLRRPHRGPQFGSEVELRHS

target: T1, Angiotensin-converting enzyme; test: In vitro inhibitory activity against rat serum angiotensin I converting enzyme using hippuryl-glycyl-glycine as substrate; assay type: cell-free

IC50 [µM]	Molecule
1.8	CN(CC(=O)NO)C(=O)C1CCCCC1C(=O)O (stereo in doubt; 21b)
0.4	CCCN(CC(=O)NO)C(=O)C1CCCCC1C(=O)O (cis isomer)
624	O=C(O)CCC(=O)N1CCCC1C(=O)O (stereo not drawn)
3	O=C(CNC(=O)C1CCCCC1C(=O)O)NO (cis isomer)
0.014	CCN(CC(=O)NO)C(=O)C1CCCCC1C(=O)O (trans isomer)
> 150	CCN(CC(=O)NOCc1ccccc1)C(=O)C1CCCCC1C(=O)O (trans isomer)
11	O=C(O)C1CCCC1C(=O)NCCS (stereo not drawn)
> 150	O=C(O)C1CCCCC1C(=O)NCCS (trans isomer)
97	CCN(CC(=O)O)C(=O)C1CCCCC1C(=O)O (stereo in doubt; 7e)

substrate: CN(CC(=O)NO)C(=O)C1CCCCC1C(=O)O; test: Michaelis-Menten's constant for the hydrolysis of hippuryl-glycyl-glycine by rat serum ACE at the concentration of 12 nM; assay type: cell-free
Procedure, shortened: (§1)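 For rat serum ACE kinetics, the dependence of hippurylglycylglycine hydrolysis rate on substrate concentration was measured at increasing inhibitor concentrations. Apparent Km and Vmax were derived for each inhibitor level.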

Molecule	Km [mM]
B1	129

substrate: CN(CC(=O)NO)C(=O)C1CCCCC1C(=O)O; test: Michaelis-Menten's constant for the hydrolysis of hippuryl-glycyl-glycine by rat serum ACE at the concentration of 3 nM; procedure, shortened: as §1

Molecule	Km [mM]
B1	43

substrate: CN(CC(=O)NO)C(=O)C1CCCCC1C(=O)O; test: Michaelis-Menten's constant for the hydrolysis of hippuryl-glycyl-glycine by rat serum Angiotensin I Converting Enzyme at the concentration of 6 nM; assay type: cell-free; procedure, shortened: as §1

Molecule	Km [mM]
B1	62

substrate: CN(CC(=O)NO)C(=O)C1CCCCC1C(=O)O; test: Michaelis-Menten's constant for the hydrolysis of hippuryl-glycyl-glycine by rat serum ACE; assay type: cell-free; procedure, shortened: as §1

Molecule	Km [mM]
B1	21
